Only some compounds are listed: those with a hit (about 1.9% of all), similar ones and a draw of the others.
M4 PAM – potentiates acetylcholine response at human M4 receptor. 360,000 compounds, 0.4% hits. CHO-K1 hM4/Gqi5, Fluo-8 calcium fluorescence, ACh EC20; 0% = ACh EC20, 100% = maximal ACh. activation, % at 3 µM. P08173. AID 624126;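 active means activation above its plate's cutoff, the mean activation of sample wells plus 3 SD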
M5 ag – agonists of human muscarinic M5 receptor (CHRM5); P08912; CHO-K1 hM5 cells, Fluo-8 calcium fluorescence; 0% DMSO wells, 100% maximal acetylcholine response; activation, % at 3 µM; 360,000 compounds, 0.19% hits; AID 624037;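 active means activation above the run's mean over test compounds plus 3 SD, cut at about 23% in these data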;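 further: signal is peak over basal fluorescence ratio across the kinetic read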
Target sequence (P08912 whole entry, looked up): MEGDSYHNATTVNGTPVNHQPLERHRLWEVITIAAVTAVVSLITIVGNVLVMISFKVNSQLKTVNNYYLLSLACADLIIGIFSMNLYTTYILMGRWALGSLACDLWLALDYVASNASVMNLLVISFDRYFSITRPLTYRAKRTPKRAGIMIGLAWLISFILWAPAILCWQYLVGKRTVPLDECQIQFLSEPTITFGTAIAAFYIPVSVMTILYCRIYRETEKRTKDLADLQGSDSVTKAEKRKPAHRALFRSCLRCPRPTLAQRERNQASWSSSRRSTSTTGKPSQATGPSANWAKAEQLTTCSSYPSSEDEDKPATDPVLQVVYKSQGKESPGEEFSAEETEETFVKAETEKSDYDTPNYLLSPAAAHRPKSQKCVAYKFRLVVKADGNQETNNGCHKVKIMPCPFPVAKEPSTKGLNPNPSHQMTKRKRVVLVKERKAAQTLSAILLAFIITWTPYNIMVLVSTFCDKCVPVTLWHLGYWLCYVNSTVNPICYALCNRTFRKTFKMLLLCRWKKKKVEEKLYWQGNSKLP
M5 PAM – potentiates acetylcholine response at human M5 receptor | P08912 | CHO-K1 hM5, Fluo-8 calcium, ACh EC20 PAM; 0% = ACh EC20, 100% = ACh EC100 | activation, % at 3 µM | 360,000 compounds, 0.3% hits | AID 624038;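 active means activation above the run cutoff, the mean activation of all test compounds plus 3 SD, cut at about 18% in these data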
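Replicates: One well per compound, no replicates | System: Human M5 receptor in CHO-K1 cells | Benchmarks: Low control EC20 acetylcholine (0%), high control EC100 acetylcholine (100%) | Probe or stimulus: Acetylcholine, EC20 level | Times: Fluo-8 loading 80 min at 37 °C plus 30 min room temperature | Signal: Intracellular calcium via Fluo-8 fluorescence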
M4 antag – CHRM4 antagonism in calcium assay | AID 624125 | inhibition, % at 3 µM | 360,000 compounds, 0.73% hits | CHO-hM4 cells, ACh EC80, Fluo-8 calcium fluorescence;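 active means inhibition above its plate's cutoff, the mean inhibition of sample wells plus 3 SD, cut at about 27% in these data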;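 further: 0% = acetylcholine EC80 with DMSO and 100% = DMSO without agonist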
CHRM4 agonist – CHRM4 agonism in calcium assay; activation, % at 3 µM; AID 624127; P08173; 360,000 compounds, 0.14% hits; CHO-K1 hM4/Gqi5, Fluo-8 calcium fluorescence; vehicle 0%, full acetylcholine response 100%;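 active means activation above the run mean over all test wells plus 3 SD, cut at about 32% in these data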;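 further: peak over basal fluorescence ratio per well then scaled between controls; 0% = DMSO wells and 100% = acetylcholine at EC100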
M5 antag – CHRM5 antagonism in calcium assay; P08912; CHO-hM5 cells, Fluo-8 calcium fluorescence, ACh EC80; inhibition, % at 3 µM; 360,000 compounds, 0.59% hits; AID 624040;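 active means inhibition above a per-plate cutoff, the mean of that plate's test compounds plus 3 SD, cut at about 27% in these data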;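 further: 0% = acetylcholine EC80 with DMSO and 100% = DMSO without agonist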
* = called active by the depositor.

SMILES	M4 PAM	M5 ag	M5 PAM	M4 antag	CHRM4 agonist	M5 antag
CC(C)Oc1ccc(F)cc1-c1cc(C(=O)NCc2ccc(F)cc2)[nH]n1	-9	-1	-8	5	8	8
O=C(NCCc1ccccc1)C1=CCN(S(=O)(=O)c2ccccc2)CC1	1	-2	4	4	4	-9
Cc1ccc(C)c(NS(=O)(=O)c2cc3c4c(c2)CC(=O)N4CCC3)c1	-3	-3	0	7	3	-4
Cc1ccccc1-c1noc(C(C)NC(=O)c2ccco2)n1 (stereo unspecified)	-1	-1	-1	-1	2	6
CCN1C(=O)/C(=C2\Sc3ccccc3N2CC)OC1=S	23*	0	14	-8	2	-12
COc1cc(C(=O)Nc2ccc3c(c2)N(C(=O)CCN(C)C)c2ccccc2CC3)cc(OC)c1OC	-21	-9	-21	30*	1	16
CCCCCCCCCCOC(=O)Cn1c(COc2ccccc2C)[n+](C)c2ccccc21	-18	-27	-33	92*	28	53*
CCCC(=O)N1CCCC1(C)C(=O)N(C)Cc1cccc2ccccc12 (stereo unspecified)	-3	-2	-1	-3	1	19
CN(CC(=O)Nc1ccc(Cl)c(C(F)(F)F)c1)C(=O)CCCNC(=O)c1ccc(Cl)cc1	10	2	-9	-13	7	13
COc1cccc(NC(=O)c2nc(S(C)(=O)=O)ncc2Cl)c1	-3	-2	-3	36*	-1	18
O=C(CSc1nn(-c2ccccc2)c(=S)s1)Nn1cnnc1	-1	0	5	-8	0	-9
COc1cccc2c(=O)n(CC(=O)NCCc3ccccc3)ccc12	15	1	0	29*	0	8
CCCc1nnc(SCc2ccc(C(=O)OC)o2)n1N	1	0	3	-1	1	-1
N/C(=N\NC(=O)c1cccc(F)c1)c1cc2ccccc2oc1=O	28*	0	9	-11	1	-2
Cc1ccc(S(=O)(=O)Nc2ccc3c(c2)CC(=O)N([C@H](C)CO)C[C@@H](C)[C@H](CN(C)S(=O)(=O)c2ccccc2)O3)cc1	-21	-2	-1	33*	-1	10
CCn1c(N)c(C(=O)NCCOC)sc1=S	17	-1	-1	-8	2	-4
CCCCc1ccc(NC(=O)CSc2nc3ncccc3[nH]2)cc1	-11	5	-10	33*	21	9
COc1ccc(OC)c(NS(=O)(=O)c2ccc3c(c2)C(C)(C)C(=O)N3C)c1	9	0	3	-12	2	-6
O=C(COc1cccnc1[N+](=O)[O-])Nc1ncc(Cl)cc1Cl	25*	3	4	-18	2	-1
Cc1ccccc1N(CC(=O)NC1CCCCC1)C(=O)CNC(=O)c1cccs1	1	-2	1	-12	3	-3
COc1cc2c(c(OC)c1OC)CC(=O)N(C)CC2	-31	-7	-9	33*	1	-3
O=C(NCc1cccs1)c1ccc(N2CCCC2=O)cc1	1	-2	22*	13	1	6
c1ccc(-c2cn(-c3ccccc3)c3[n+]2CCS3)cc1	-16	-5	-5	18	0	8
Cc1ccc(NC2CCCN(C(=O)C3CCCCC3)C2)cc1C (stereo unspecified)	-2	3	21*	6	0	-14
Cc1cccc(OCc2nc(C#N)c(N3CC(C)CC(C)C3)o2)c1 (stereo unspecified)	-4	-1	-10	-11	-1	5
SMILES	M4 PAM	M5 ag	M5 PAM	M4 antag	CHRM4 agonist	M5 antag
CCOc1ccc(S(=O)(=O)Nc2cccc(C(=O)N3CC(C)OC(C)C3)c2)cc1 (stereo unspecified)	-5	7	-1	4	2	-3
O=C(NN=C1CCCC1)c1n[nH]c2c1CCC2	27*	2	7	-1	1	-6
CCc1ccc(Cn2nnc(C(=O)Nc3cccc(C)c3)c2N)cc1	2	6	-3	5	4	3
Cc1cc(Br)ccc1NC(=O)CNC(=O)CN1C(=O)NC2(CCCCCC2)C1=O	-1	1	-3	-1	2	7
COc1ccc(CN2C(=O)CCC2(C)c2nc3ccccc3[nH]2)cc1 (stereo unspecified)	-3	0	-1	9	1	2
COc1ccc(C(=O)Nc2ccc([N+](=O)[O-])cn2)c(OC)c1	0	-1	20*	-1	1	11
CCN(CC)C(=O)c1oc2ccc(S(=O)(=O)N3CCCCCC3)cc2c1C	-6	3	-11	5	11	9
O=C(C1CCCC1)N1CCCC(Nc2ccc(F)cc2)C1 (stereo unspecified)	-4	-2	-2	7	0	1
CC(C)[C@H](NC(=O)c1ccccc1F)C(=O)NCc1ccc(S(N)(=O)=O)cc1	15*	-3	10	-26	4	2
Cc1cccn2c(CNCC3OCCc4ccccc43)c(C(=O)N3CCCCC3)nc12 (stereo unspecified)	-10	4	-9	7	7	7
COc1ccc(N2CCN(S(=O)(=O)c3ccc(OC)cc3)CC2)cc1	-7	2	-4	-3	3	6
O=c1[nH]c2ccccc2c2ccc(Cl)cc12	1	-3	-1	-12	0	12
CCC(C(=O)OCC(=O)C1(O)CCC2C3CCC4=CC(=O)CCC4(C)C3C(O)CC21C)C(C)C (stereo unspecified)	-12	-6	-27	28*	15	19
Cc1nc(N)c(Cc2ccc(Cl)cc2Cl)c(N)n1	-18	2	-17	20	36*	28*
CN[C@H]1C[C@H]2c3cc(-c4ccccc4)ccc3CCN2C(=O)[C@H]1[C@H](C)O	0	1	3	-5	2	-6
C[C@H](CO)N1C[C@H](C)[C@@H](CN(C)Cc2ccc3c(c2)OCO3)Oc2cc(Br)ccc2S1(=O)=O	-12	-1	-7	-13	11	-3
CN1CCC(=C2c3ccccc3CCc3sccc32)CC1	-17	0	-18	99*	5	99*
Cc1ccc(-n2c(C)cc(/C=C3\NC(=O)NC3=O)c2C)c(C)c1	-24	-6	0	35*	-1	-1
